Reference: PMC11410521 (Biochemical pharmacology, 2024)
Several values for one entry are separate records, joined by “and”; a condition that tells them apart may be missing. Identical values can stand only once. Like-named read-outs stand apart in the source and are kept apart here.

How the values were obtained:
human FABP1 [1] = biological target: T1, human FABP1 (Homo sapiens, UniProt P07148); experiment: DAUDA displacement assay of cannabinoid binding to FABP1
T1 sequence (P07148 1-127): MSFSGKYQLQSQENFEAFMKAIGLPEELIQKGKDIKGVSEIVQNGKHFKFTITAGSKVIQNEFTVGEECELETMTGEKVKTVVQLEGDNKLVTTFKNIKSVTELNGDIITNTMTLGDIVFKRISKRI
How it was run: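 Purified human FABP1, protein quantified by BCA and held on ice in gel filtration buffer with 0.5 mM DTT, titrated with test cannabinoid displacing DAUDA. Fluorescence spectra scanned at 600 nm/min, PMT 800 V. Bound-DAUDA signal extracted by singular value decomposition. Kd from ternary binding model fit; EC50 from three-parameter dose-response fit. Mean ± SD, three days, ≥2 protein batches.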

[2] = test system: human liver microsomes from six individual liver donors; assay type: in vitro ADME; details: for inhibition of M3 formation in donor HL-109: HL-109: low CYP2C19 activity, high CYP3A activity, no CYP3A5 expression
How it was run: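 HLMs from six donors (2 CYP3A5 expressors, 4 non-expressors), 1 mg/mL, were preincubated 10 min with 0.5 μM CYP3cide plus 1 mM NADPH, with a methanol vehicle control. They were diluted 40-fold to 0.025 mg/mL in buffer with 1 mM NADPH, then 2 μM THC was added. Reactions ran 2 min before quench and LC-MS/MS. % activity remaining was normalised to vehicle, in duplicate.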

[3] = Kinetics of THC metabolite formation in pooled human liver microsomes; assay type: in vitro ADME; details: human, pooled human liver microsomes, pooled HLMs 0.1 mg/mL
How it was run: (§1)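 Pooled HLMs at 0.1 mg/mL with nominal THC 0.05–5 μM in 100 mM potassium phosphate pH 7.4. After 5 min preincubation at 37 °C, 1 mM NADPH was added and reactions ran 2 min, within time linearity. Quench was acetonitrile/1% formic acid with 11-OH-THC-d3, then LC-MS/MS. Michaelis-Menten fits used bead-measured free THC; linear fits gave CLint,u where saturation was absent. Three days, duplicates.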

[4] = test system: pooled human liver microsomes; experiment: as above; assay type: in vitro ADME; details: pooled HLMs 0.1 mg/mL; mean ± SD, 3 days
How it was run: as §1

CYP2C9 = experiment: THC incubations with recombinant CYP2C9 in the presence and absence of FABP1; assay type: in vitro ADME, human; details: human
How it was run: (§2)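 Recombinant CYP2C9 (Supersomes) at 1 nM (0.0016 mg/mL microsomal protein), with seven nominal THC concentrations of 10–640 nM in pH 7.4 phosphate buffer, ±20 μM FABP1 added before 5 min preincubation at 37 °C. Started with 1 mM NADPH, 1 min, with a no-NADPH control. Quench was acetonitrile/formic acid with 11-OH-THC-d3, then LC-MS/MS. Km,u and kcat came from Michaelis-Menten fits against free THC; matched pairs, separate days.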

recombinant CYP2C9 = experiment: as above; assay type: in vitro ADME, human; details: recombinant CYP2C9, absence of FABP1
How it was run: as §2

CYP2C19 = experiment: THC incubations with recombinant CYP2C19 in the presence and absence of FABP1; assay type: in vitro ADME, human; details: human
How it was run: (§3)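 Recombinant CYP2C19 (Supersomes) at 1 nM (0.013 mg/mL microsomal protein), with nominal THC 0.02–1.0 μM, ±20 μM FABP1 added before 5 min preincubation at 37 °C. Started with 1 mM NADPH, 2 min, with a no-NADPH control, then quench and LC-MS/MS. Matched ±FABP1 pairs. Michaelis-Menten fits against free THC from bead measurements, with a mass-balance calculation when FABP1 was present. Replicates on separate days.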

recombinant CYP2C19 = experiment: as above; assay type: in vitro ADME, human
How it was run: as §3

CYP3A4 = experiment: THC incubations with recombinant CYP3A4 in the presence and absence of FABP1; assay type: in vitro ADME, human; details: human
How it was run: (§4)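 Recombinant CYP3A4 (Supersomes) at 0.625 nM (0.004 mg/mL microsomal protein), with seven nominal THC concentrations of 0.156–3.75 μM, ±20 μM FABP1 added before 5 min preincubation at 37 °C. Started with 1 mM NADPH, 1 min, with a no-NADPH control, then LC-MS/MS. M4 data were fitted to an allosteric sigmoidal model (K0.5, h); other metabolites used Michaelis-Menten fits, against free THC; matched pairs.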

recombinant CYP3A4 = experiment: as above; assay type: in vitro ADME, human
How it was run: as §4

[5] = THC unbound fraction in human liver microsome incubations; assay type: in vitro ADME; details: pooled liver microsomes, pH 7.4
How it was run: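 Magnetic silica beads (200 μL), washed three times, were pre-equilibrated 30 min on ice with HLM protein at incubation concentration in 0.5 mL buffer. THC was added at each nominal kinetic concentration and incubated 30 min at 37 °C with shaking, then cooled 5 min. Total and supernatant samples were quenched and measured by LC-MS/MS; fu = Cfree/Ctotal.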

[6] = THC unbound fraction in incubations with recombinant CYPs; assay type: in vitro ADME; details: human, recombinant CYP3A4 microsomes (Supersomes), pH 7.4
How it was run: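 Magnetic silica beads (50 μL), washed three times, were pre-equilibrated 30 min on ice with recombinant CYP at incubation protein concentration in 0.2 mL buffer. THC was added at each nominal kinetic concentration and incubated 30 min at 37 °C with shaking, then cooled 5 min at room temperature. Total and supernatant THC were measured by LC-MS/MS; fu = Cfree/Ctotal.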

recombinant CYPs = experiment: THC metabolite formation by a panel of recombinant CYPs; assay type: in vitro ADME, human; details: 10 μM THC
How it was run: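 Individual recombinant CYPs (10 pmol/mL) across a twelve-enzyme panel were preincubated 5 min at 37 °C with 10 μM THC in 100 mM potassium phosphate pH 7.4. Reactions were started with 1 mM NADPH and ran 15 min, then were quenched with acetonitrile/1% formic acid containing 11-OH-THC-d3 and analysed by LC-MS/MS. Relative formation was the metabolite/internal-standard peak-area ratio; peaks below S/N 5 were not quantified.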

[7] = test system: human liver microsomes from three individual donors; experiment: Impact of FABP1 on THC metabolism in HLMs from individual donors; assay type: in vitro ADME; details: HLM incubations
[8] = cited from earlier work
[9] = test system: HLMs and recombinant CYP2C9; details: cited from earlier work; for Km: in HLM
human FABP1 [10] = biological target: T1, human FABP1; details: read-out: Kd previously reported; cited from earlier work
[11] = cited from earlier work; remark: listed apart in the source
[12] = recombinant CYP3A4, absence of FABP1, allosteric sigmoidal model
[13] = THC depletion, 500 nM nominal, 0.2% BSA

## C=C(C)[C@@H]1CCC(C)=C[C@H]1c1c(O)cc(CCCCC)cc1O [CBD, cannabidiol]
Human FABP1 [1]
  EC50: 920 ± 70 nM

## Cc1ccc(-c2c(-c3nn(C)c4ncnc(N5CC[C@H](N6CCCCC6)C5)c34)cnn2C)cc1 [CYP3cide]
[2]; CYP3cide 0.5 μM
  inhibition of M4 formation in donors without CYP3A5 expression: ~100%
[2]
  inhibition of M3 formation in donor HL-109: ~100%

## CCCCCc1cc(O)c2c(c1)OC(C)(C)[C@@H]1CCC(C)=C[C@@H]21 [THC, Δ9-tetrahydrocannabinol]
Human FABP1 [1]
  EC50: 220 ± 130 nM
[3]; Km,unbound of M2 formation, free THC concentrations
  Km at 2 min: > 45 nM
[3]; Km,unbound of M3 formation, free THC concentrations
  Km at 2 min: > 45 nM
[3]; Km,unbound of M4 formation, no saturation, linear
  Km at 2 min: > 45 nM
[4]
  Vmax of 11-OH-THC formation: 521 ± 53 pmol/min/mg HLM
CYP2C9; recombinant CYP2C9 (Supersomes) with 20 μM FABP1, Km,u + FABP1, 11-OH-THC formation, recombinant CYP2C9, 20 μM FABP1
  Km at 1 min: > 20 nM
CYP2C9; recombinant CYP2C9 (Supersomes), Km,u −FABP1, 11-OH-THC formation, recombinant CYP2C9, absence of FABP1
  Km at 1 min: 0.8 nM
Recombinant CYP2C9; read-out: Km,u −FABP1, 11-OH-THC formation
  Km: 0.77 ± 0.16 nM
Recombinant CYP2C9
  kcat −FABP1, 11-OH-THC formation: 0.2 s⁻¹ and 0.2 ± 0.0145 s⁻¹
CYP2C19; recombinant CYP2C19 (Supersomes) with 20 μM FABP1, Km,u + FABP1, 11-OH-THC formation, recombinant CYP2C19, 20 μM FABP1
  Km at 2 min: 5.2 ± 0.64 nM
CYP2C19; recombinant CYP2C19 (Supersomes) with 20 μM FABP1, Km,u + FABP1, M3 formation, recombinant CYP2C19, 20 μM FABP1
  Km at 2 min: 4.7 ± 0.72 nM
CYP2C19; recombinant CYP2C19 (Supersomes), Km,u −FABP1, 11-OH-THC formation, recombinant CYP2C19, absence of FABP1
  Km at 2 min: 2.2 nM
CYP2C19; recombinant CYP2C19 (Supersomes), Km,u −FABP1, M3 formation, recombinant CYP2C19, absence of FABP1
  Km at 2 min: 2.2 nM
Recombinant CYP2C19; recombinant CYP2C19, 20 μM FABP1
  kcat + FABP1, 11-OH-THC formation: 0.133 ± 0.0333 s⁻¹
Recombinant CYP2C19; recombinant CYP2C19, absence of FABP1
  kcat −FABP1, 11-OH-THC formation: 0.233 s⁻¹ and 0.233 ± 0.0113 s⁻¹
CYP3A4; recombinant CYP3A4 (Supersomes) with 20 μM FABP1, Km,u + FABP1, M2 formation, recombinant CYP3A4, 20 μM FABP1
  Km at 1 min: > 20 nM
CYP3A4; recombinant CYP3A4 (Supersomes) with 20 μM FABP1, Km,u + FABP1, M4 formation, recombinant CYP3A4, 20 μM FABP1
  Km at 1 min: > 20 nM
CYP3A4; recombinant CYP3A4 (Supersomes), Km,u of the other three major metabolites, formed mainly by recombinant CYP3A4/5
  Km at 1 min: > 10 nM
CYP3A4; recombinant CYP3A4 (Supersomes), Km,u −FABP1, M2 formation, recombinant CYP3A4, absence of FABP1
  Km at 1 min: 29 ± 19 nM
CYP3A4; recombinant CYP3A4 (Supersomes), Km,u −FABP1, M3 formation, recombinant CYP3A4, absence of FABP1
  Km at 1 min: 18 ± 13 nM
Recombinant CYP3A4; 20 μM FABP1
  M3 formation by recombinant CYP3A4 in the presence of FABP1: completely abolished
Recombinant CYP3A4; [12]
  K0.5,u −FABP1, M4 formation: 43 ± 25 nM
  hill slope (h), M4 formation: 1.4 ± 0.5
[5]
  fraction unbound at 30 min: 0.015 ± 0.001
[6]
  fraction unbound at 30 min: 0.15 ± 0.02
Recombinant CYPs
  velocity of 11-OH-THC formation by CYP2C9 and CYP2C19 relative to CYP2D6: ~ 3 fold
  velocity of 11-OH-THC formation by CYP2C9 and CYP2C19 relative to other CYPs: > 10 fold
[7]; 2 μM THC, 20 μM FABP1 vs absence
  decrease in free concentrations of THC by FABP1 binding: 86%
[7]; 2 μM nominal THC
  free THC in the absence of FABP1: 14 nM
[7]; 2 μM nominal THC, 20 μM FABP1
  free THC in the presence of FABP1: 2 nM
[8]; after iv administration
  dose recovered in urine and feces: less than 1%
[8]; after oral dosing
  THC exposure (AUC) in CYP2C9*3/*3 carriers compared to CYP2C9*1/*1 carriers: 3 fold
[8]
  hepatic extraction ratio: around 0.8
  increase of AUC of THC when co-administered with ketoconazole: ~ 80%
[8]; estimated from AUC in CYP2C9 genotypes
  contribution of CYP2C9 to THC clearance (fraction metabolized): about 70%
[8]; oral dosing of THC
  THC exposure on co-administration of rifampicin: decreases THC exposure
[9]; [13]
  THC metabolic clearance in pooled HLMs assigned to CYP2C9: 91% and > 90%
  THC metabolic clearance in pooled HLMs assigned to CYP2D6: 9%
[9]; read-out: unbound Km (Km,u) for 11-OH-formation
  Km: 8 nM
[9]; read-out: unbound Km (Km,u) for THC depletion
  Km: 7 nM
Human FABP1 [10]
  Kd: 2900 nM
[11]
  blood to plasma ratio: 0.67
[11]; plasma
  plasma protein binding fu: 0.01

## CCC1(c2ccccc2)NC(=O)N(Cc2ccccc2)C1=O (single isomer, unassigned; (+)) [Benzylnirvanol, (+)-N-3-benzylnirvanol]
[2]
  inhibition of M3 formation in donor HL-109: no impact

## CCCCC/C=C\C/C=C\C/C=C\C/C=C\CCCC(=O)NCCO [AEA, anandamide]
Human FABP1 [1]
  EC50: 310 ± 140 nM

## CCCCC/C=C\C/C=C\C/C=C\C/C=C\CCCC(=O)OC(CO)CO [2AG, 2-arachidonoylglycerol]
Human FABP1 [1]
  EC50: 180 ± 20 nM
  Kd: 60 ± 40 nM
